Shown are actives, neighbours in structure and some others; about 1.7% of the full set was active somewhere.
M1 PAM parental: nonselective activator or artifact in parental CHO-K1 calcium assay; 0.02% of 360,000 active; ATP EC20, Fluo-8 calcium fluorescence; 0% at ATP EC20, 100% at ATP max; activation, % at 3 µM;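 active = activation above the run cutoff, the mean activation of all test compounds plus 3 SD, cut at about 40% in these data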;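 note: peak over basal fluorescence ratio in a 140 s read after ATP addition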
CHO-K1 Ca antag: nonselective inhibitor or artifact in parental CHO-K1 cells; 0.6% of 360,000 active; ATP-induced calcium, Fluo-8 fluorescence; AID 602250; inhibition, % at 3 µM;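 active = inhibition above a per-plate cutoff, the plate's mean sample inhibition plus 3 SD, cut at about 24% in these data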;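 note: 0% = DMSO plus EC80 ATP and 100% = DMSO alone without ATP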
M5 antag: antagonists of human muscarinic M5 receptor (CHRM5) | P08912 | CHO-hM5 cells, Fluo-8 calcium fluorescence, ACh EC80 | inhibition, % at 3 µM | 0.59% of 360,000 active | AID 624040;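 active = inhibition above a per-plate cutoff, the mean of that plate's test compounds plus 3 SD, cut at about 27% in these data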;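 note: 0% = acetylcholine EC80 with DMSO and 100% = DMSO without agonist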
Target sequence (P08912 whole entry, looked up): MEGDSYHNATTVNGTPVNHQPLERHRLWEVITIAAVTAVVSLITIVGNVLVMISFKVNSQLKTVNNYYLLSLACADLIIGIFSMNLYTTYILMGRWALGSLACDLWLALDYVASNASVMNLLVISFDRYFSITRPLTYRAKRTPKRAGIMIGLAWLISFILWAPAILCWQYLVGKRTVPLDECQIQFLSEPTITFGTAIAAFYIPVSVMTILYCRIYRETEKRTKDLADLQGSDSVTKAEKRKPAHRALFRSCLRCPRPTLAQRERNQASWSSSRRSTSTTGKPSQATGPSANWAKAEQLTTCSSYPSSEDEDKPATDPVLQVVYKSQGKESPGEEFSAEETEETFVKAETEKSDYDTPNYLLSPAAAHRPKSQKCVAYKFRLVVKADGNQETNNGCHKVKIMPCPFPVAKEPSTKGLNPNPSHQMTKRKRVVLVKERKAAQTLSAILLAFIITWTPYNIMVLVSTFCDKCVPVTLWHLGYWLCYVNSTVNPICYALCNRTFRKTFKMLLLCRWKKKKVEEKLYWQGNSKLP
CHRM5 agonist: CHRM5 agonism in calcium assay; 0.19% of 360,000 active; CHO-K1 hM5 cells, Fluo-8 calcium fluorescence; 0% DMSO wells, 100% maximal acetylcholine response; AID 624037; P08912; activation, % at 3 µM;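 active = activation above the run's mean over test compounds plus 3 SD, cut at about 23% in these data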;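 note: signal is peak over basal fluorescence ratio across the kinetic read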
CHRM5 PAM: CHRM5 positive allosteric modulation; CHO-K1 hM5, Fluo-8 calcium, ACh EC20 PAM; 0% = ACh EC20, 100% = ACh EC100; P08912; 0.3% of 360,000 active; activation, % at 3 µM;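 active = activation above the run cutoff, the mean activation of all test compounds plus 3 SD, cut at about 18% in these data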
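Assay system: CHO-K1 hM5 cells / Incubation: Fluo-8 loading 80 min at 37 °C plus 30 min room temperature / Technique: Fluo-8 calcium dye fluorescence, kinetic read / Repeats: single replicate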
M1 ag parental: nonselective activator or artifact in parental CHO-K1 cells | Fluo-8 calcium fluorescence; scaled to maximal ATP response, vehicle zero | activation, % at 3 µM | 0.48% of 360,000 active | AID 602248; in the data active = activation above about 15%;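 note: untransfected CHO-K1 host cells lacking M1 receptor as counterscreen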
Numbers without * were called inactive.

SMILES	M1 PAM parental	CHO-K1 Ca antag	M5 antag	CHRM5 agonist	CHRM5 PAM	M1 ag parental
Cc1ccc(C2=NNC(C(O)C(O)C(O)CO)S2)cc1 (stereo unspecified)	9	-8	9	-1	30*	0
CN1CCCCC1CCN1c2ccccc2Sc2ccc(S(C)=O)cc21 (stereo unspecified)	21	-10	98*	-2	-18	0
COC(C#CCCN(C)C)(c1ccccc1)c1ccccc1	11	-7	94*	-8	-19	1
CN1C(=O)c2cccc3c(S(N)(=O)=O)ccc1c23	13	0	-5	3	8	16*
Cc1cc(C)n2ncc(C(=O)NCc3ccccc3)c2n1	-4	6	20	0	31*	0
CC(=O)NC(C)(c1ccccc1)c1nc(/C=C/c2ccccc2)cs1 (stereo unspecified)	16	2	-1	-1	-5	0
O=C(/C=C/c1ccccc1)NC(NC(=S)Nc1cc(Cl)ccc1Cl)C(Cl)(Cl)Cl (stereo unspecified)	5	9	51*	2	-16	7
CC(=O)N1c2ccccc2Oc2cc3ccccc3cc21	-9	15	2	-6	-6	0
Cc1ccc(NC2=NCC(=O)N2Cc2cccs2)cc1C	11	-14	-9	-2	-2	1
CC(=O)N1CCc2cc(S(=O)(=O)N3CCc4ccccc43)ccc21	1	9	9	-5	-9	15*
CN1CCC(=O)N(CCOc2ccccc2)CC1	-1	10	-15	2	20*	0
CC(=O)Nc1cccc(NC(=O)c2cc(-c3ccccn3)nc3ccc(Cl)cc23)c1	1	0	-3	-3	-5	0
O=C(Nc1ccc([N+](=O)[O-])cc1)Nc1ccc(OC(F)F)c(Cl)c1	8	25*	33*	8	-19	32*
COc1ccc(NC(=O)COC(=O)Cc2ccc(-c3ccccc3)cc2)c(OC)c1	46*	-25	4	4	-10	5
C=Cn1cc[n+](CC(=O)c2cc(C(C)(C)C)c(O)c(C(C)(C)C)c2)c1	18	-8	7	-20	-5	1
CCOC(=O)c1ccc(NC(=O)CSc2nnc(-c3cccs3)n2C)cc1	1	-4	-8	3	21*	0
CCCCCCCCCCCCCCCC[N+](C)(C)CC	15	-4	77*	-1	-19	2
CCOC(=O)C1=CCN(S(=O)(=O)c2ccc(Cl)cc2)C1c1ccc(C)cc1 (stereo unspecified)	-8	24*	5	-3	-11	0
CCCCOC(=O)c1ccc(NC(=O)C(=O)NCc2ccncc2)cc1	14	2	11	4	-19	10
COC(=O)c1ccc2c(c1)C(C)(C)C(/C=C/c1ccccc1O)=[N+]2C	11	9	4	23*	9	8
CCn1ccnc1CN(C)C(=O)c1ccc(OC2CCN(CCc3ccccc3)CC2)cc1	5	10	47*	-11	-16	0
O=C(Nc1cnc2ccccc2c1)C1COc2ccccc2O1 (stereo unspecified)	-1	4	6	-3	-11	1
Cc1cc(/C=N/NC(N)=S)c(C)n1-c1ccc(Cl)cc1	5	4	5	-2	-3	18*
CCN1CCN(c2ccc(NC(=O)c3ccc4c(c3)OCO4)cc2)CC1	17	-7	-11	-7	0	0
Fc1ccc(Cn2cnc3ccccc32)cc1	11	-2	-2	-3	-7	1
SMILES	M1 PAM parental	CHO-K1 Ca antag	M5 antag	CHRM5 agonist	CHRM5 PAM	M1 ag parental
CCOC(=O)C1=C(N)Oc2c(oc(CO)cc2=O)C1c1ccc(F)c(F)c1 (stereo unspecified)	15	-9	11	4	6	1
Cc1ccc(-c2cc(C(=O)Nc3cnn(C(C)C)c3)no2)cc1	11	-6	-2	26*	-14	5
CC(C)CN(CC(C)C)C(=O)Nc1cccc([N+](=O)[O-])c1	0	-11	-7	-4	3	15*
Cc1ccccc1-c1nc(NCCN(C)C)nc2ccsc12	8	1	56*	-4	-20	1
CC(=O)N1CCN(CC(=O)Nc2cccc(S(=O)(=O)N3CCCCCC3)c2)CC1	-14	27*	1	-1	5	0
Cc1ccc(-c2c[n+](CC(=O)Nc3c(C)cccc3C)c3n2CCC3)cc1	-16	-2	-15	-1	16	0
CN1CCN(C2Cc3cc(F)ccc3Sc3ccc(Cl)cc32)CC1 (stereo unspecified)	14	-17	80*	-15	-35	5
O=C(CCCC1=NS(=O)(=O)c2ccccc2N1)N1CCN(c2ccc(Cl)cc2)CC1	20	-5	9	6	-10	4
Cc1ccc2c(c1)C(=O)C(=O)N2Cc1ccc(F)cc1	6	-2	14	21	6	1
CCOc1ccc(C(=O)N(CC)CC(=O)Nc2ccc3c(c2)OCCO3)cc1OCC	10	-16	1	0	-2	1
COc1ccc(Cl)cc1NC(=O)C(OC)c1ccccc1 (stereo unspecified)	15	-17	-1	-9	10	0
CC(=O)N1CCN(CC(C)(C)NS(=O)(=O)c2ccccc2)CC1	-9	-8	2	2	7	0
CC(=O)NC1(NC(C)=O)CCN(C)C(c2ccccc2)C1C (stereo unspecified)	2	0	-8	26*	10	0
CCOC(=O)c1cc(=O)n2nc(-c3ccccc3F)nc2s1	-7	2	0	-6	8	0
CN(C)C(=O)CCc1ccc2c3c([nH]c2c1)[C@]1(C)[C@@H](C(=O)N2CCCCC2)C[C@H](CC(=O)NCCN2CCOCC2)C(=O)N1CC3	8	-11	-3	0	1	1
O=S1(=O)CC(N2CCSCC2)CN1Cc1cn(Cc2ccc(C(F)(F)F)cc2)nn1 (stereo unspecified)	9	-18	-4	2	-2	2
CCc1c(C)nc2cc(-c3ccc(OC)cc3)[nH]n2c1=O	19	-4	-4	-1	1	1
C/C(=N\NC(=O)Cc1ccccc1Cl)c1cccnc1	-12	6	1	-3	-4	0
CN(C)S(=O)(=O)c1ccc(Cl)c(NC(=O)CN2CCN(c3ccccn3)CC2)c1	-9	3	-1	-2	-1	2
CCN(CC)c1ccc(/C=N/NC(=O)c2ccc3c(c2)OCCO3)cc1	7	-8	28*	-2	-11	2
COc1ccc(NC(=O)C2CCCN(S(C)(=O)=O)C2)c(OC)c1 (stereo unspecified)	-4	4	-11	9	19*	0

Screening results deposited in PubChem by The Scripps Research Institute Molecular Screening Center.
